The text below walks through data of publication PMC11106139 (Clinical Pharmacokinetics, 2024).

Series [1] can be described thus: Population pharmacokinetic. In kind it is in vivo, human. The settings on record: SOLNC 0.8 and 2 mg/mL (phase III studies and commercial formulations). The method in brief: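 Pooled plasma data from 159 children with achondroplasia on daily subcutaneous vosoritide (2.5–30 µg/kg) across three phase II and two phase III trials. Samples were assayed by validated ELISA or electrochemiluminescence, and mostly pre-dose points were excluded. The fit was a one-compartment model with change-point first-order absorption (Ka1/Ka2) and first-order elimination, using log-transform-both-sides and SAEM/importance sampling. Covariates were added stepwise (p<0.01) with backward elimination, against a reference weight of 20 kg.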

In series [2] the test system is children with achondroplasia. Particulars: 15 µg/kg per day, 1-year period, analysis of covariance; cited from earlier work.

Consider `CC[C@H](C)[C@@H]1NC(=O)[C@H](CCCNC(=N)N)NC(=O)[C@H](CC(=O)O)NC(=O)[C@H](CC(C)C)NC(=O)[C@H](CCCCN)NC(=O)[C@H](CC(C)C)NC(=O)CNC(=O)[C@H](Cc2ccccc2)NC(=O)[C@@H](NC(=O)CNC(=O)[C@H](CCCCN)NC(=O)[C@H](CO)NC(=O)[C@H](CC(C)C)NC(=O)CNC(=O)[C@H](CCCCN)NC(=O)[C@H](CCCCN)NC(=O)[C@H](CC(N)=O)NC(=O)[C@H](C)NC(=O)CNC(=O)[C@H](CCCCN)NC(=O)[C@H](Cc2ccc(O)cc2)NC(=O)[C@H](CCCCN)NC(=O)[C@H](CCCNC(=N)N)NC(=O)[C@H](C)NC(=O)[C@H](CC(N)=O)NC(=O)[C@@H]2CCCN2C(=O)[C@H](Cc2c[nH]cn2)NC(=O)[C@H](CCC(=O)O)NC(=O)[C@H](CCC(N)=O)NC(=O)CNC(=O)[C@@H]2CCCN2)CSSC[C@@H](C(=O)O)NC(=O)CNC(=O)[C@H](CC(C)C)NC(=O)CNC(=O)[C@H](CO)NC(=O)[C@H](CCSC)NC(=O)[C@H](CO)NC(=O)CNC1=O` [vosoritide], for which the “effect of dosing solution concentration on relative bioavailability (F)” value in series [1] is on record as “did not have any effect on F”. Besides, the “increase in annualized growth velocity (least squares mean change from baseline) compared with placebo” value in series [2] is listed as 1.57 cm/year.
